Experimental data taken from ChEMBL document CHEMBL1765045, “Fine-tuning the selectivity of aldosterone synthase inhibitors: structure-activity and structure-selectivity insights from studies of heteroaryl substituted 1,2,5,6-tetrahydropyrrolo[3,2,1-ij]quinolin-4-one derivatives” (J Med Chem, 2011).
pIC50: −log10 of the molar value.

What was measured:
CYP2C9 = CYP2C9 (Homo sapiens, UniProt P11712); test: Inhibition of human CYP2C9 expressed in baculovirus-infected insect microsomes at 1 uM; format: ADME, Microsome
Summary of the method: (§1)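 Recombinant human CYP1A2, 2B6, 2C9, 2C19, 2D6 or 3A4 in baculovirus-infected insect microsomes (Supersomes), run per manufacturer's protocol. Inhibitor at 1 and 10 μM; percent inhibition is the mean of two experiments.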

[1] = biological target: T1, Cytochrome P450 11B2, mitochondrial (Homo sapiens, UniProt P19099); test: Inhibition of human CYP11B2 expressed in hamster V79 MZh cells assessed as conversion of [4-14C]-11-deoxycorticosterone substrate by HPTLC assay; format: cell-based
T1 sequence (P19099 whole entry): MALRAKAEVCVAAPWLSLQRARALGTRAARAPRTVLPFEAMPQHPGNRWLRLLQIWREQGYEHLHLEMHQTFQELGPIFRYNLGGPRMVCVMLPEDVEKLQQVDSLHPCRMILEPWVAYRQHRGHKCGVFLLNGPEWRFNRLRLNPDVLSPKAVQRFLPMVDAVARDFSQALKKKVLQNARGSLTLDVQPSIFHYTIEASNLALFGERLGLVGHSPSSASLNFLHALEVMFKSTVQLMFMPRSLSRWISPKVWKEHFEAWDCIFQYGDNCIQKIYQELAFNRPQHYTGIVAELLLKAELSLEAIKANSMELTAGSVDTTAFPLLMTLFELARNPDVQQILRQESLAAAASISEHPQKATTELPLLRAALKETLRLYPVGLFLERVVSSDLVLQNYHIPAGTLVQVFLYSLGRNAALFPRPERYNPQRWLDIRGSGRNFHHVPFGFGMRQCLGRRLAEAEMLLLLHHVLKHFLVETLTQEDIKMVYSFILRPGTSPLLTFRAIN
Summary of the method: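 Hamster V79 MZh fibroblasts expressing human CYP11B2 incubated with [4-14C]-11-deoxycorticosterone (100 nM) and inhibitor at ≥3 concentrations; reaction stopped with ethyl acetate, steroids extracted after shaking and centrifugation (10000g, 2 min). Substrate conversion read by HPTLC with phosphoimaging.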

[2] = biological target: T2, Cytochrome P450 11B1, mitochondrial (Homo sapiens, UniProt P15538); test: Inhibition of human CYP11B1 expressed in hamster V79 MZh cells assessed as conversion of [4-14C]-11-deoxycorticosterone substrate by HPTLC assay; format: cell-based
T2 sequence (P15538 whole entry): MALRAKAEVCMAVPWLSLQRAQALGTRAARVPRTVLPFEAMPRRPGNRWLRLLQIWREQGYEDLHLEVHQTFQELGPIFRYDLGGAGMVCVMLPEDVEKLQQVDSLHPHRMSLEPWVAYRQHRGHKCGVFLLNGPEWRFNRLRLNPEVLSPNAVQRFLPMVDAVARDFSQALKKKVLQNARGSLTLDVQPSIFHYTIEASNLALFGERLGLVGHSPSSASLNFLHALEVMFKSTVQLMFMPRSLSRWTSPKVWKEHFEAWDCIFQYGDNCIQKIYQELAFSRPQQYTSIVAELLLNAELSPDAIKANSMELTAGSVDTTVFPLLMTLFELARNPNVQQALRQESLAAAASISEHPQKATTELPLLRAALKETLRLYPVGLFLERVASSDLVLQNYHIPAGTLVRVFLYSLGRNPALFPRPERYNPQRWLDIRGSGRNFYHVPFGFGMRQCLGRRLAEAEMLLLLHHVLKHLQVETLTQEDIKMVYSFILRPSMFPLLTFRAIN
Summary of the method: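 V79 MZh hamster fibroblasts stably expressing human CYP11B1 or CYP11B2 incubated with [4-14C]-11-deoxycorticosterone, 100 nM, plus inhibitor at ≥3 concentrations. Reaction stopped with ethyl acetate, steroids extracted into the organic phase, and substrate conversion quantified by HPTLC with phosphoimaging. IC50 is the mean of at least three experiments.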

CYP1A2 [3] = biological target: T3, CYP1A2 (Homo sapiens, UniProt P05177); test: Inhibition of human CYP1A2 expressed in baculovirus-infected insect microsomes at 1 uM; format: ADME, Microsome; summary of the method: as §1
T3 sequence (P05177 whole entry): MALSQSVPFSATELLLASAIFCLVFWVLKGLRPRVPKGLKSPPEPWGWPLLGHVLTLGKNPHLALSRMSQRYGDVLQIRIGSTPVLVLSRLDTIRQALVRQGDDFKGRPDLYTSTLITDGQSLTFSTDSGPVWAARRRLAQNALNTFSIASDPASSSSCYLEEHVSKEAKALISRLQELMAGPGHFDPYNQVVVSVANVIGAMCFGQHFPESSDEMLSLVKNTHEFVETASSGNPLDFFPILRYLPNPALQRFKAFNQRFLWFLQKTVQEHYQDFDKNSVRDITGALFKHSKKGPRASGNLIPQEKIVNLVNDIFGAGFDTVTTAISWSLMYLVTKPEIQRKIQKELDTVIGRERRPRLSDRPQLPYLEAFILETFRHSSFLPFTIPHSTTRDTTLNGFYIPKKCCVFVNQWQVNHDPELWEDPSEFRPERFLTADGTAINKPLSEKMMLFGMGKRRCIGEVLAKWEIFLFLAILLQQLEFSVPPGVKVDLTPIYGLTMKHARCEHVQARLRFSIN

Homo sapiens = species on record: Homo sapiens; test: Selectivity ratio of IC50 for human CYP11B1 to IC50 for human CYP11B2
Summary of the method: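 Ratio of IC50 values from V79 MZh cell assays for human CYP11B1 and CYP11B2, IC50 CYP11B1/IC50 CYP11B2. Both assays used [4-14C]-11-deoxycorticosterone, 100 nM, inhibitor at ≥3 concentrations and HPTLC/phosphoimager readout of conversion.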

aromatase (CYP19) = biological target: T4, aromatase (CYP19) (Homo sapiens, UniProt P11511); test: Inhibition of aromatase at 0.5 uM
T4 sequence (P11511 whole entry): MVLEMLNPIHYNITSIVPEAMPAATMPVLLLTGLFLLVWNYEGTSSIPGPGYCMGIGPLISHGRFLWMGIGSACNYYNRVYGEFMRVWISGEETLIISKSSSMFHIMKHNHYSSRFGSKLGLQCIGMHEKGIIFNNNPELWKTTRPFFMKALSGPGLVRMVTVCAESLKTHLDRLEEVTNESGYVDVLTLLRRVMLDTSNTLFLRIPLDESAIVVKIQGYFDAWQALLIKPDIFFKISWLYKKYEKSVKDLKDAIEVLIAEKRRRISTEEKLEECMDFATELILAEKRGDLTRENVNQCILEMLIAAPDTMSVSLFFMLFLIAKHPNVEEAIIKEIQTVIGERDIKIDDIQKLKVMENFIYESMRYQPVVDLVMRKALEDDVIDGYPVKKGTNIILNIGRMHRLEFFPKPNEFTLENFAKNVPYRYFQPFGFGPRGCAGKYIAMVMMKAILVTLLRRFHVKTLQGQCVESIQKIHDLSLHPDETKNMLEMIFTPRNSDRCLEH
Summary of the method: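 Human placental microsomes as CYP19 source, [1β-3H]androstenedione substrate at 500 nM, inhibitor at 500 nM. Modified Thompson–Siiteri method, with fadrozole as reference.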

CYP1A2 [4] = biological target: T3, CYP1A2; test: Inhibition of CYP1A2 at 1 uM; format: ADME; summary of the method: as §1

Sequence of CYP2C9 (P11712 whole entry): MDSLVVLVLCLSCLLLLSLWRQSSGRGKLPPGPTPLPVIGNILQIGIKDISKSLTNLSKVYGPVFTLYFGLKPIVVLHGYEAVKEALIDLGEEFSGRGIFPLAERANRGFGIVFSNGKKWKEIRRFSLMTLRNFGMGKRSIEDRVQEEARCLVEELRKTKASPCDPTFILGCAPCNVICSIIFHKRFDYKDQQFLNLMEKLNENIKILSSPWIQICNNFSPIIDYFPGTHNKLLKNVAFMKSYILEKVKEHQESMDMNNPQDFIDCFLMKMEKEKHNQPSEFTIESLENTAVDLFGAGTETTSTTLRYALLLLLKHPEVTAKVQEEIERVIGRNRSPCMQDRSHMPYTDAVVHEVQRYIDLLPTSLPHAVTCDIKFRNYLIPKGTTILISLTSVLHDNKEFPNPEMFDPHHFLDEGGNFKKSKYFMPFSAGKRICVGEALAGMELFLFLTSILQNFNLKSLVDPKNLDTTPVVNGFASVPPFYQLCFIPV

SMILES	inhibition at 1 µM (CYP2C9)	pIC50 [1]	pIC50 [2]	inhibition at 1 µM (CYP1A2 [3])	Ratio IC50 (Homo sapiens)	inhibition at 0.5 µM (aromatase (CYP19))	inhibition at 1 µM (CYP1A2 [4])
O=C1CCc2cc(-c3cccnc3)cc3c2N1CC3	6%	8.96	6.15	8%	650		
O=C1CCc2cc(-c3cccnc3)cc3c2N1CCC3	19%	8.62	5.64	41%		69%	41%
O=C1CCc2cc(-c3cncc(-c4cccc(F)c4)c3)cc3c2N1CC3	39%	8.85	6.31	9%			
COc1cncc(-c2cc3c4c(c2)CCN4C(=O)CC3)c1	23%	9.22	6.61	37%			
